Cytotoxicity data for 98 compounds are collected here from ChEMBL document CHEMBL4513216, “Probing the Open Global Health Chemical Diversity Library for Multistage-Active Starting Points for Next-Generation Antimalarials” (ACS Infect Dis, 2020).

This data set is described as follows: Toxicity liver stage against HepG2, at 10uM. Format: cell-based. On the set-up: test concentration 10 uM, cell line HepG2-A16-CD81EGFP. Conditions: human, HepG2-A16-CD81EGFP cells; read-out: INHIBITION
In a few lines: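 Uninfected HepG2-A16-CD81EGFP cells, 3 × 10^3 per well, 1536-well, plated on prespotted compound at 10 μM final, parasite-free screening media added to match infected plates; puromycin 10 μM positive, DMSO 0.5% negative; run in parallel with 48 h PbLuc assay at 37 °C, 5% CO2; viability by CellTiter-Glo luminescence, normalized to controls.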
As to `CCS(=O)(=O)N1CCc2ccc(NC(=O)NCc3ccccc3)cc21`, the cytotoxicity at 10 µM was determined as 10.9%. Next, `CC(C)n1ncc2c1NC(=O)CC21C(=O)Nc2c(Cl)cc(Br)cc21` (stereo not drawn): -5.15%; `CC1CCN(S(=O)(=O)c2cccn(CC(=O)NC(C)(C)C)c2=O)CC1`: 0.00219%; `O=C(C1CCCC1)N1CC(c2nc(Cc3ccccc3)no2)C1`: 4.84%. Consider `CSCC(C)(O)CNS(=O)(=O)c1ccc(Br)cc1` (stereo not drawn), for which the cytotoxicity at 10 µM was -1.61%. In the case of `O=C(O)CC(CC(=O)NCc1ccsc1)c1cccs1` (stereo not drawn), the cytotoxicity at 10 µM was -8.43%. Turning to `CC(=O)c1ccc(S(=O)(=O)Nc2cnn(C3CCOCC3)c2)cc1`, the cytotoxicity at 10 µM was -2.25%. For `O=C(NC1CC1)N1CC[C@@H](O)[C@@H]1Cc1ccccc1`, the cytotoxicity at 10 µM is 1.91%. Next, `CCCS(=O)(=O)N1Cc2nccn2CC(Cn2cccn2)C1` (stereo not drawn): -120%; `CN(C)c1nccc(N2CCO[C@H]3CN(Cc4ccco4)C[C@H]32)n1`: -122%; `COCCNC(=O)c1cn(C(C)(C)C)c2ncccc12`: 2.74%. On to `Cc1ccc(C2CCCCCN2Cc2cn(C)nc2C)cc1` (stereo not drawn), for which the cytotoxicity at 10 µM is -8.56%. Next, `Cc1cnc(N2CC3(CCN(C(=O)c4ccoc4)C3)C2)nc1`: -10.1%; `CN1C[C@H]2CCN(C(=O)NC3CCCC3)CC[C@H]2S1(=O)=O`: 2.66%. Next, `CC(C)Nc1nc(O)cc(C2CC(=O)N(C3CCCCC3)C2)n1` (stereo not drawn): 4.5%. Consider `Fc1ccc2[nH]c3c(c2c1)CCN1C(c2ccccn2)N2CCC31CC2` (stereo not drawn), for which the cytotoxicity at 10 µM was 6.16%. Next, `Cc1nonc1CN(C)Cc1cnn(-c2ccc(F)cc2)c1`: -16.3%; `Cn1cc(C(=O)N2CCN(c3ccccc3)CC2)ccc1=O`: -0.408%; `O=C(C1CCC1)N1CCOc2cccc(F)c21`: 0.877%. On to `CCCc1c(C(=O)N2CCN(Cc3ccccn3)CC2)cnn1C`, for which the cytotoxicity at 10 µM was -1.96%.

In the case of `CCc1noc(C(C)N2CCC(NS(=O)(=O)c3cccs3)CC2)n1` (stereo not drawn), the cytotoxicity at 10 µM stood at 8.45%. Next, `CC(C)CCN(C)Cn1ncc2cn(-c3ccccc3)nc2c1=O`: 6.72%; `Cc1ccc(C(C)NC(=O)CSCC(N)=O)cc1` (stereo not drawn): 3.37%; `O=c1n(CCNCc2ccc3ccccc3c2)nc2ccccn12`: 18.6%. Take `Cc1ccc(C(C)NCCc2nccn2Cc2ccccc2)o1` (stereo not drawn): the cytotoxicity at 10 µM was 1.98%. Next, `COCCNC(=O)NC(c1ccccc1)c1ccccc1OC` (stereo not drawn): -0.238%.

Turning to `CCN(C(=O)CN1CCCC1c1c(C)nn(C)c1OC)C1CC1` (stereo not drawn), the cytotoxicity at 10 µM is -0.54%. Next, `CC1CCCN(CCCNC(=O)Cc2csc(-c3ccoc3)n2)C1` (stereo not drawn): 3.39%; `CC(C)(C)n1ncc2c(=O)[nH]c(N3CC(O)C3)nc21`: -8.61%; `CCC(C)(NCC(=O)NC(C)C)c1nccs1` (stereo not drawn): 3.26%. Next, `CC(C)C(C(=O)N1CCCN(Cc2cscn2)CC1)n1cncn1` (stereo not drawn): -2.1%; `CC(C)CN1CCC(NC(=O)c2ccc(F)cc2Cl)CC1`: -17.1%. Next, `CC(CN1CCOCC1)NC(=O)c1cc(Cl)c2c(c1)OCCO2` (stereo not drawn): -1.4%; `Cc1ccc(OCCN(C)Cc2cscn2)cc1`: 0.51%. Consider `O=C(Nc1ccc(F)cc1)NC1(CCO)CCOCC1`, for which the cytotoxicity at 10 µM was determined as 22.3%. Next, `CC1CN(C(=O)c2ccn(C)c(=O)c2)c2ccccc2NC1=O` (stereo not drawn): 2.94%; `COc1ccc(Cl)cc1-c1cc(NC(=O)C2COCCO2)[nH]n1` (stereo not drawn): -29.1%. Next, `NC(=O)NC(=O)CNC1(c2ccc(Cl)cc2)CCC1`: 9.23%. `Cc1ccc(-n2nc(C)cc2N)nn1`: the cytotoxicity at 10 µM was 16%. Next, `N#CC1(NC(=O)Cn2nnc(-c3cc4ccccc4o3)n2)CCCC1`: 0.696%; `Cc1cc(C)n(-c2cncc(NCCNC(=O)C(C)C)n2)n1`: -2.91%. Next, `COCc1nc(NCC2CCS(=O)(=O)C2)c2cnn(C)c2n1` (stereo not drawn): -5.97%. Next, `Cc1cccnc1CCNC(=O)CC1C(=O)NCCN1CCC(C)C` (stereo not drawn): 9.01%; `Cc1nc(O)cc(CCNc2nccc(CCC(F)(F)F)n2)n1`: -149%. For `O=C(c1ccc(Cn2cnnn2)cc1)N1CCC(c2ccncc2)CC1`, the cytotoxicity at 10 µM turned out to be 0.571%. Next, `COCc1noc(CN2CC(Cc3ccccc3)CC2=O)n1` (stereo not drawn): -0.472%.

Consider `CCn1nc(C)c(NC(=O)CN(C)C(C)c2nccs2)c1C` (stereo not drawn), for which the cytotoxicity at 10 µM was -143%. Next, `CCCn1ncc(C(=O)NCc2n[nH]c3c2CCCCC3)c1C`: 8.72%; `CN(Cc1cc(C(C)(C)C)n[nH]1)C(=O)c1ccccc1C1CCNC1` (stereo not drawn): -2.32%; `COCCc1noc(Cn2ccc3ncccc3c2=O)n1`: -2.59%. Next, `Cn1cnnc1CN1CCC2(CCCN(C3CCCCC3)C2=O)C1` (stereo not drawn): -117%.

Take `CC(C)(O)CCc1cccc(C(=O)NCCC2CCOC2)c1` (stereo not drawn): the cytotoxicity at 10 µM is -1.94%. As to `Cc1nc(C(C)N(C)Cc2nc(CCC(C)C)no2)c(C)s1` (stereo not drawn), the cytotoxicity at 10 µM was -4.76%. Regarding `Cc1ccc2oc(CN3CCC(C(=O)O)(n4ccnc4)CC3)c(C)c2c1`, the cytotoxicity at 10 µM was -9.06%. Next, `O=C(c1cccc(S(=O)(=O)NCCc2ccccn2)c1)N1CCOCC1`: -0.764%; `COCCC1(CO)CCCN(Cc2ccncc2)C1` (stereo not drawn): -141%; `O=C(CC1CNCCO1)N1CCC(c2cc(N3CCCC3)ncn2)CC1` (stereo not drawn): 5.81%.

As for `Cn1cc(-c2cc(C(F)F)n3nc(CCC(=O)O)nc3n2)cn1`, the cytotoxicity at 10 µM was determined as 1.61%. Next, `O=C(NCC1CCOC1)c1csc(-c2ccc(F)cc2)n1` (stereo not drawn): -3.06%; `Cc1nc(C2CCCN(C(=O)CCCn3cccn3)C2)sc1C` (stereo not drawn): -0.317%; `COc1ccnc(N2CCN(CC(=O)N3CCC(C)CC3)CC2)n1`: -3.63%. Next, `COCCCN1CCN(CCOC)C(C)C1` (stereo not drawn): -13.4%; `Cc1nc(CN(C)C2CCN(CC3CCCC3)C2)no1` (stereo not drawn): -5%; `O=C(CN1CCN(c2nccs2)CC1)Nc1cccnc1`: -4.23%. Next, `Cc1cccc(-c2ccc(C(=O)NCC3CCCOC3)c(=O)[nH]2)c1` (stereo not drawn): -15.7%; `c1ncn(CC2CCCN(Cc3cn4ccsc4n3)C2)n1` (stereo not drawn): -7.04%. For `Cc1occc1CNC(=O)N1CCC(Cc2cnn(C)c2)C1` (stereo not drawn), the cytotoxicity at 10 µM was -11.1%. Next, `Cc1ncsc1C(=O)N(C)Cc1ccsc1`: -9.8%; `c1ccc(-c2noc(CN3CCCC(Cn4cncn4)C3)n2)nc1` (stereo not drawn): 3.12%. Turning to `Cc1cc(CN2CCN(C(=O)NCc3ccc(C)s3)CC2)on1`, the cytotoxicity at 10 µM was -4.56%. Next, `CC(C)c1nc(CN2CCCN(Cc3nccn3C)CC2)no1`: 1.13%.

With `Cc1cc(C2CCCN(C(=O)COc3cc(C)on3)C2)n[nH]1` (stereo not drawn), the cytotoxicity at 10 µM is -3.87%.

`Cc1ccc(CNCC2CCN(CC(O)c3ccccc3)CC2)o1` (stereo not drawn): the cytotoxicity at 10 µM is -3.33%. Next, `COCCC(=O)N1CCCN(Cc2nccn2C(C)C)CC1`: -10.1%. `COCc1nc(C(=O)N2CCCC2c2cccc(C)c2)cs1` (stereo not drawn): the cytotoxicity at 10 µM was -8.93%. For the compound `COCCCNC(=O)Nc1ccc(F)c(C(N)=O)c1`, the cytotoxicity at 10 µM was -12.9%.

In the case of `Cc1cnn(CC2CCCCN2c2nn3cc(C)nc3s2)c1` (stereo not drawn), the cytotoxicity at 10 µM was -18.4%. Next, `CCCc1n[nH]c(C2CN(CCc3cccs3)CCO2)n1` (stereo not drawn): 4.1%; `Cc1ccc(CC(=O)N2CCCN(Cc3nccn3C)CC2)cn1`: -22.3%.

As for `CN1CCN(C2CCN(Cc3nnc(C(C)(C)C)o3)CC2)C1=O`, the cytotoxicity at 10 µM is -16.2%. Next, `O=C(NCCCNc1ccc(C(F)(F)F)cn1)c1ccc(F)cc1F`: 3.61%; `Cc1ccc(C(=O)Nc2cc(F)ccc2OCC2CCCO2)cn1` (stereo not drawn): 0.207%. On to `CCc1nc(CC(=O)N2CCCC2CN2CCCC2)cs1` (stereo not drawn), for which the cytotoxicity at 10 µM was found to be 7.27%. Next, `COc1cccc(Nc2nc(C3CCCNC3)c3ccccn23)c1` (stereo not drawn): -0.47%.

As to `O=C1COC2(CCN(Cc3ccoc3)CC2)CN1c1ccccc1`, the cytotoxicity at 10 µM is -122%.

As for `O=c1cccnn1CC1CN(CC2CCCC2)Cc2nccn2C1` (stereo not drawn), the cytotoxicity at 10 µM came to 5.03%. Regarding `Cc1ccc2c(c1)C(NC(=O)N(C)C)CC21CCN(C)CC1` (stereo not drawn), the cytotoxicity at 10 µM was found to be 10.4%. Next, `O=C(c1cscn1)N1CC[C@@H]2[C@@H]1CCN2C1CCOCC1`: 2.11%.

`CNC(=O)[C@H]1C[C@@H]2CN(S(=O)(=O)c3cccc(F)c3)C[C@@H]2N1C`: the cytotoxicity at 10 µM was -4.94%. Next, `Cc1nc(CN2CCN(C3CCOC3)Cc3cccnc32)cs1` (stereo not drawn): 8.91%; `CN(C)C(=O)[C@@H]1C[C@H]2OCC[C@H]2N(CCOc2ccc(Cl)cc2)C1`: -124%; `Cc1noc(C)c1CN1CCO[C@H]2CN(Cc3cnn(C)c3)C[C@H]21`: -0.292%. With `Cn1cccc1C(=O)N1CCC2(CC1)CC(N1CCOCC1)C2`, the cytotoxicity at 10 µM is -8.25%.

In the case of `O=C([C@@H]1C[C@@H]2CCN(C3CCOCC3)C[C@@H]2O1)N1CCCC1`, the cytotoxicity at 10 µM was determined as 6.81%. Next, `COCCN1CC[C@@H]2O[C@@H](COCC(=O)N3CCCC3)CC[C@@H]21`: -18.1%; `CCc1c(C)[nH]c(C2(N)CCCC2)nc1=O`: -0.327%. Next, `COC1COC2(CCN(Cc3cccc(C#N)c3)CC2)C1` (stereo not drawn): -1.75%; `N#Cc1ccc(C(=O)O)nc1C=Cc1cccc(F)c1`: 8%.
